Measured values published in the M2OR odorant receptor database.
Substitutions are numbered along the chain they refer to.

Experiments:
Conditions in all cases: stereoisomer not certain
OR8U1 (Homo sapiens) = target: T1, OR8U1 (Homo sapiens) (UniProt Q8NH10)
T1 sequence (whole entry): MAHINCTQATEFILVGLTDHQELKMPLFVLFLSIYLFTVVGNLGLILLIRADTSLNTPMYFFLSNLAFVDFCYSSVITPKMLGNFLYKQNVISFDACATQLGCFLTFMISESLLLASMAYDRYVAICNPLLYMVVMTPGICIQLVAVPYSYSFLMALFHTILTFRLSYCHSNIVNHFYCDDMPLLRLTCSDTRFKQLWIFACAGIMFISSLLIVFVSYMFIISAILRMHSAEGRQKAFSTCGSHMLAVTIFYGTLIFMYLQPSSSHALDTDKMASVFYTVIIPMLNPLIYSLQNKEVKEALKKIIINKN
In short: (§1)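 Each receptor–molecule pair is labelled responsive or non-responsive (inactive) according to whether the original authors judged the measured signal statistically different from baseline. The data were taken from the main text and supplementary material of published papers and checked for typos and inconsistencies. Assay methods differed by source, with transient luciferase assays in mammalian cell lines being common.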

OR8U3 (Homo sapiens) = target: T2, OR8U3 (Homo sapiens) (UniProt Q8NH85)
T2 sequence (whole entry): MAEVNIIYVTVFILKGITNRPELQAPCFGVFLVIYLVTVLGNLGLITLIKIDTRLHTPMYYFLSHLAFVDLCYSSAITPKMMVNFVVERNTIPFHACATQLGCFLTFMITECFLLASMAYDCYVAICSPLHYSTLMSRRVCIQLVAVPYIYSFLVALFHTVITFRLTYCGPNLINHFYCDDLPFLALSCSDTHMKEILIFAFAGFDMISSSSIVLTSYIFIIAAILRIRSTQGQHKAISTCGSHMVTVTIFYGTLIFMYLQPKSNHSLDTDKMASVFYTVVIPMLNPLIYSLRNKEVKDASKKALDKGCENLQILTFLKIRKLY
In short: as §1

OR8U8 (Homo sapiens) = target: T3, OR8U8 (Homo sapiens) (UniProt P0C7N1)
T3 sequence (whole entry): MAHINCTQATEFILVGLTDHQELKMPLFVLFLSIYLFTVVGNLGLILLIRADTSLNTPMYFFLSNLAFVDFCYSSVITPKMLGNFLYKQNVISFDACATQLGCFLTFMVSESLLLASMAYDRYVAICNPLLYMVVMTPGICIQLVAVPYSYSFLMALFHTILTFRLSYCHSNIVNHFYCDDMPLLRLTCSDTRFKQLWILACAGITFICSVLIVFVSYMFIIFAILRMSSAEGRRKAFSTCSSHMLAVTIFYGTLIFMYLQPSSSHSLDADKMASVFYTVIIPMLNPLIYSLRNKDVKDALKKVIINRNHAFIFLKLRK
In short: as §1

OR8U9 (Homo sapiens) = target: T4, OR8U9 (Homo sapiens) (UniProt P0C7N5)
T4 sequence (whole entry): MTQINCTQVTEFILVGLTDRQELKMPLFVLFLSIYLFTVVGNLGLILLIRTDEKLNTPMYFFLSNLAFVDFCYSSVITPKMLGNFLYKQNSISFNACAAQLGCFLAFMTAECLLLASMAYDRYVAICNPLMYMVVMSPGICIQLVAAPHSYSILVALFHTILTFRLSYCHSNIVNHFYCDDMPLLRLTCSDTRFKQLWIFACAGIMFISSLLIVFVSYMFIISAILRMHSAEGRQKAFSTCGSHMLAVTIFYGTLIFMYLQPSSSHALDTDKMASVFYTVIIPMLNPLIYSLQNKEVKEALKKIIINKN
In short: as §1

OR8U9 T2A Q3H Q293R = test system: T5, OR8U9 T2A Q3H Q293R
T5 sequence (whole entry): T4 sequence (whole entry) with T2A, Q3H, Q293R
In short: as §1

OR8U9 = test system: T6, OR8U9
T6 sequence (whole entry): T4 sequence (whole entry) with Q293R
In short: as §1

OR9A2 (Homo sapiens) = target: T7, OR9A2 (Homo sapiens) (UniProt Q8NGT5)
T7 sequence (whole entry): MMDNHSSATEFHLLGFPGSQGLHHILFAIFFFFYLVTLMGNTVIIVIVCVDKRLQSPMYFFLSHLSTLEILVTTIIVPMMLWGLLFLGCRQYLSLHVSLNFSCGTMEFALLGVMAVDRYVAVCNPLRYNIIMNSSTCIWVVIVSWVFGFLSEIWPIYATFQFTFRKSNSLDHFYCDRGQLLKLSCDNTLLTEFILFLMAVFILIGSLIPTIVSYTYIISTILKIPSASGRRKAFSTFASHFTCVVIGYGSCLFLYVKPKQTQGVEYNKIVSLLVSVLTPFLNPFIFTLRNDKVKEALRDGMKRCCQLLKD
In short: as §1

OR9A2 C304Y = test system: T8, OR9A2 C304Y
T8 sequence (whole entry): T7 sequence (whole entry) with C304Y
In short: as §1

OR8U8 [1] = test system: T9, OR8U8
T9 sequence (whole entry): T3 sequence (whole entry) with V109I, S112C
In short: as §1

OR8U8 [2] = test system: T10, OR8U8; remark: listed apart in the source
T10 sequence (whole entry): T3 sequence (whole entry) with H20R, V109I, R165C
In short: as §1
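Note: active if original authors judged signal statistically different from baseline.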

Structure (SMILES)	odorant receptor agonist call (OR8U1 (Homo sapiens))	odorant receptor agonist call (OR8U3 (Homo sapiens))	odorant receptor agonist call (OR8U8 (Homo sapiens))	odorant receptor agonist call (OR8U9 (Homo sapiens))	odorant receptor agonist call (OR8U9 T2A Q3H Q293R)	odorant receptor agonist call (OR8U9)	odorant receptor agonist call (OR9A2 (Homo sapiens))	odorant receptor agonist call (OR9A2 C304Y)	odorant receptor agonist call (OR8U8 [1])	odorant receptor agonist call (OR8U8 [2])
CCCCCCC=CCCC=O	inactive	inactive	inactive	inactive	inactive	inactive	inactive	inactive	–	–
CC(CO)CS (stereo not drawn)	inactive	inactive	inactive	inactive	–	–	inactive	–	–	–
CC1=C(O)C(=O)C(C)O1 (stereo not drawn)	inactive	inactive	–	inactive	inactive	inactive	inactive	inactive	inactive	inactive
CCC(S)C(C)CO (stereo not drawn)	inactive	inactive	inactive	inactive	–	–	inactive	–	–	–
CCCC(S)CCOC(C)=O (stereo not drawn)	inactive	inactive	–	inactive	inactive	inactive	inactive	inactive	inactive	inactive
CC1CCCCCCCCCCCCC(=O)C1 (stereo not drawn)	inactive	inactive	inactive	inactive	–	–	inactive	–	–	–
CC1=C(O)C(=O)OC1C (stereo not drawn)	inactive	inactive	–	inactive	inactive	inactive	inactive	inactive	inactive	inactive
O=C1CCOc2ccccc21	–	active	–	–	–	–	–	–	–	–
O=c1ccc2ccccc2o1	–	active	–	–	–	–	–	–	–	–
Cc1cnc(C)c(C)n1	inactive	inactive	–	inactive	inactive	inactive	inactive	inactive	inactive	inactive
CC(=O)c1c(C)c([N+](=O)[O-])c(C(C)(C)C)c([N+](=O)[O-])c1C	inactive	inactive	inactive	inactive	–	–	inactive	–	–	–
CCC1OC(=O)C(O)=C1C (stereo not drawn)	inactive	inactive	–	inactive	inactive	inactive	inactive	inactive	inactive	inactive
CCCCCC(S)C(C)CO (stereo not drawn)	inactive	inactive	inactive	inactive	–	–	inactive	–	–	–
CCC1OC(C)=C(O)C1=O (stereo not drawn)	inactive	inactive	–	inactive	inactive	inactive	inactive	inactive	inactive	inactive
CCCCCC(=O)C(C)C(C)=O (stereo not drawn)	inactive	inactive	inactive	inactive	–	–	inactive	–	–	–
CCCCC(S)C(C)CO (stereo not drawn)	inactive	inactive	inactive	inactive	–	–	inactive	–	–	–
CC1=NC(C)C(C)S1 (stereo not drawn)	inactive	inactive	–	inactive	inactive	inactive	inactive	inactive	inactive	inactive
